Assay results from ChEMBL document CHEMBL5058577, “EUbOPEN Chemogenomics Library 2 (Multiplex)” (2022).

Tested on: U2OS
Assay: Multiplex assay against U2OS
Assay type: toxicity, cell-based
Details: human
Summary of the method: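 Values for tubulin, mitochondrial-mass and membrane-permeability phenotypes are per cents of cells with healthy nuclei. These cells were identified by CellPathfinder machine-learning gating of live cells that had been stained at seeding with Hoechst33342, BioTracker Green Microtubule Cytoskeleton Dye, MitoTracker Red and Annexin V Alexa Fluor 680 and imaged on a CQ1 microscope at 37°C and 5% CO2 after compound addition. The gating first set Hoechst high-intensity objects apart from normal cells, then split normal cells into healthy, pyknosed or fragmented nuclei, and pyknosed cells into mitotic or apoptotic.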

[1] = 12 h, 1 µM, compound concentration 1 uM, replicate 1
[2] = 12 h, 1 µM, compound concentration 1 uM, replicate 2
[3] = 12 h, 10 µM, compound concentration 10 uM, replicate 1
[4] = 12 h, 10 µM, compound concentration 10 uM, replicate 2
[5] = 24 h, 1 µM, compound concentration 1 uM, replicate 1
[6] = 24 h, 1 µM, compound concentration 1 uM, replicate 2
[7] = 24 h, 10 µM, compound concentration 10 uM, replicate 1
[8] = 24 h, 10 µM, compound concentration 10 uM, replicate 2
[9] = 48 h, 1 µM, compound concentration 1 uM, replicate 1
[10] = 48 h, 1 µM, compound concentration 1 uM, replicate 2
[11] = 48 h, 10 µM, compound concentration 10 uM, replicate 1
[12] = 48 h, 10 µM, compound concentration 10 uM, replicate 2

CCCCC1=NC2(CCCC2)C(=O)N1Cc1ccc(-c2ccccc2-c2nnn[nH]2)cc1 [IRBESARTAN]
Population Apoptotic (%) [1]: 83%
Population Fragmented Nuclei (%) [1]: 25%
Population Healthy Nuclei (%) [1]: 66%
Population Hoechst High Intensity Objects (%) [1]: 2%
Population Membrane Permeable-Phenotype (%) [1]: 5%
Population Mitochondria Different-Phenotype (%) [1]: 1%
Population Mitotic Cells (%) [1]: 16%
Population Normal (%) [1]: 97%
Population Pyknosed Nuclei (%) [1]: 7%
Population Tubulin-Different-Phenotype (%) [1]: 1%
Total Cell Count [1]: 233
Population Apoptotic (%) [2]: 77%
Population Fragmented Nuclei (%) [2]: 9%
Population Healthy Nuclei (%) [2]: 82%
Population Hoechst High Intensity Objects (%) [2]: 0%
Population Membrane Permeable-Phenotype (%) [2]: 11%
Population Mitotic Cells (%) [2]: 22%
Population Normal (%) [2]: 99%
Population Tubulin-Different-Phenotype (%) [2]: 8%
Total Cell Count [2]: 124
Population Apoptotic (%) [3]: 91%
Population Fragmented Nuclei (%) [3]: 22%
Population Healthy Nuclei (%) [3]: 68%
Population Hoechst High Intensity Objects (%) [3]: 2%
Population Membrane Permeable-Phenotype (%) [3]: 4%
Population Mitochondria Different-Phenotype (%) [3]: 3%
Population Mitotic Cells (%) [3]: 8%
Population Normal (%) [3]: 97%
Population Pyknosed Nuclei (%) [3]: 9%
Population Tubulin-Different-Phenotype (%) [3]: 2%
Total Cell Count [3]: 254
Population Apoptotic (%) [4]: 100%
Population Fragmented Nuclei (%) [4]: 18%
Population Healthy Nuclei (%) [4]: 74%
Population Hoechst High Intensity Objects (%) [4]: 0%
Population Membrane Permeable-Phenotype (%) [4]: 8%
Population Mitochondria Different-Phenotype (%) [4]: 6%
Population Mitotic Cells (%) [4]: 0%
Population Normal (%) [4]: 100%
Population Pyknosed Nuclei (%) [4]: 8%
Population Tubulin-Different-Phenotype (%) [4]: 8%
Total Cell Count [4]: 100
Population Apoptotic (%) [5]: 70%
Population Fragmented Nuclei (%) [5]: 23%
Population Healthy Nuclei (%) [5]: 69%
Population Hoechst High Intensity Objects (%) [5]: 3%
Population Membrane Permeable-Phenotype (%) [5]: 6%
Population Mitochondria Different-Phenotype (%) [5]: 3%
Population Mitotic Cells (%) [5]: 29%
Population Normal (%) [5]: 96%
Population Pyknosed Nuclei (%) [5]: 7%
Population Tubulin-Different-Phenotype (%) [5]: 3%
Total Cell Count [5]: 241
Population Apoptotic (%) [6]: 66%
Population Fragmented Nuclei (%) [6]: 12%
Population Healthy Nuclei (%) [6]: 76%
Population Hoechst High Intensity Objects (%) [6]: 2%
Population Membrane Permeable-Phenotype (%) [6]: 9%
Population Mitochondria Different-Phenotype (%) [6]: 2%
Population Mitotic Cells (%) [6]: 33%
Population Normal (%) [6]: 97%
Population Pyknosed Nuclei (%) [6]: 10%
Population Tubulin-Different-Phenotype (%) [6]: 4%
Total Cell Count [6]: 142
Population Apoptotic (%) [7]: 96%
Population Fragmented Nuclei (%) [7]: 18%
Population Healthy Nuclei (%) [7]: 73%
Population Hoechst High Intensity Objects (%) [7]: 2%
Population Membrane Permeable-Phenotype (%) [7]: 6%
Population Mitochondria Different-Phenotype (%) [7]: 3%
Population Mitotic Cells (%) [7]: 4%
Population Normal (%) [7]: 97%
Population Pyknosed Nuclei (%) [7]: 8%
Population Tubulin-Different-Phenotype (%) [7]: 4%
Total Cell Count [7]: 301
Population Apoptotic (%) [8]: 91%
Population Healthy Nuclei (%) [8]: 72%
Population Hoechst High Intensity Objects (%) [8]: 0%
Population Membrane Permeable-Phenotype (%) [8]: 7%
Population Mitotic Cells (%) [8]: 8%
Population Normal (%) [8]: 99%
Population Tubulin-Different-Phenotype (%) [8]: 3%
Total Cell Count [8]: 135
Population Apoptotic (%) [9]: 97%
Population Fragmented Nuclei (%) [9]: 18%
Population Healthy Nuclei (%) [9]: 71%
Population Hoechst High Intensity Objects (%) [9]: 2%
Population Membrane Permeable-Phenotype (%) [9]: 5%
Population Mitochondria Different-Phenotype (%) [9]: 2%
Population Mitotic Cells (%) [9]: 2%
Population Normal (%) [9]: 97%
Population Pyknosed Nuclei (%) [9]: 10%
Population Tubulin-Different-Phenotype (%) [9]: 2%
Total Cell Count [9]: 357
Population Apoptotic (%) [10]: 94%
Population Fragmented Nuclei (%) [10]: 14%
Population Healthy Nuclei (%) [10]: 76%
Population Hoechst High Intensity Objects (%) [10]: 4%
Population Membrane Permeable-Phenotype (%) [10]: 6%
Population Mitochondria Different-Phenotype (%) [10]: 1%
Population Mitotic Cells (%) [10]: 5%
Population Normal (%) [10]: 95%
Population Pyknosed Nuclei (%) [10]: 9%
Total Cell Count [10]: 198
Population Apoptotic (%) [11]: 89%
Population Fragmented Nuclei (%) [11]: 14%
Population Healthy Nuclei (%) [11]: 75%
Population Hoechst High Intensity Objects (%) [11]: 3%
Population Membrane Permeable-Phenotype (%) [11]: 7%
Population Mitochondria Different-Phenotype (%) [11]: 3%
Population Mitotic Cells (%) [11]: 10%
Population Normal (%) [11]: 96%
Population Pyknosed Nuclei (%) [11]: 9%
Population Tubulin-Different-Phenotype (%) [11]: 3%
Total Cell Count [11]: 419
Population Apoptotic (%) [12]: 94%
Population Fragmented Nuclei (%) [12]: 16%
Population Healthy Nuclei (%) [12]: 72%
Population Hoechst High Intensity Objects (%) [12]: 4%
Population Membrane Permeable-Phenotype (%) [12]: 9%
Population Mitochondria Different-Phenotype (%) [12]: 7%
Population Mitotic Cells (%) [12]: 5%
Population Normal (%) [12]: 95%
Population Pyknosed Nuclei (%) [12]: 10%
Population Tubulin-Different-Phenotype (%) [12]: 7%
Total Cell Count [12]: 175
